# “Also recorded” adds a separate entry of the source.
# Tests used:
# mAb TnI-1 = test: Competitive ELISA affinity titration against mAb TnI-1; assay type: binding; conditions: compared with wild type at ~0.1 μM (Figure 8)
# Method in brief: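 Wells coated overnight at 4°C with purified bovine cardiac TnI in pH 7.0 PIPES/KCl/MgCl2 buffer, then blocked with 1% BSA. mAb TnI-1 was added at a preset sub-maximal level together with serial dilutions of biologically or chemically made peptide. Detection used HRP anti-mouse IgG and H2O2-ABTS, read at 420 nm every 5 min for 30 min. Triplicate wells; each assay repeated.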
# [1] = system: skinned mouse ventricular papillary muscle; test: Force-pCa contractility of skinned mouse ventricular papillary muscle; assay type: cell-based; conditions: 20 μM peptide, 15°C
# Method in brief: (§1)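 Left ventricular papillary muscle was cryosectioned at 35 μm, cut into 140–150 μm strips and stored at −20°C in glycerol relaxing buffer. Strips were clip-mounted, skinned 20 min in 1% Triton X-100 and set to sarcomere length 2.0 or 2.3 μm. Isometric force was read at pCa 6.5–4.5 at 15°C, then repeated with 20 μM peptide. Curves were Hill-fitted and compared by paired t-test.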
# [2] = system: skinned rat ventricular papillary muscle; test: Force-pCa contractility of skinned rat ventricular papillary muscle; assay type: cell-based; conditions: 20 μM peptide, 15°C
# Method in brief: as §1
# [3] = system: skinned mouse EDL muscle fibers; test: Force-pCa contractility of skinned mouse EDL muscle fibers; assay type: cell-based; conditions: 20 μM peptide; sarcomere length 2.7 μm; 15°C; N = 4
# Method in brief: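 Whole EDL from adult C57BL/6 mice was split along the fibres in relaxing buffer and stored at −20°C in 50% glycerol buffer. Fibres were mounted on T-clips, further skinned 20 min in 1% Triton X-100 and set to sarcomere length 2.7 μm. Force was read at pCa 6.5–4.5 at 15°C, before and after adding 20 μM peptide; curves were Hill-fitted.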
# [4] = biological target: bovine cardiac α-tropomyosin (bovine, UniProt Q5KR49 1-284); test: ELISA
molecule,measurement,setting,value
"HcTnI-C27-H: R192H mutant of the C-terminal 27 amino acid peptide of human cardiac TnI (ENREVGDWHKNIDALSGMEGRKKKFES; left off: Tx3 metal-binding tag, N-terminal, cleaved | SUMO, N-terminal, cleaved)",Effect on competition for mAb TnI-1 compared with wild type peptide,mAb TnI-1,only minimum effect
"HcTnI-C27: C-terminal 27 amino acid peptide of human cardiac TnI (ENREVGDWRKNIDALSGMEGRKKKFES; left off: Tx3 metal-binding tag, N-terminal, cleaved | SUMO, N-terminal, cleaved)","Effect on force-pCa curves, mouse cardiac, both sarcomere lengths",[1]; SL 2.0 μm and 2.3 μm,right-shifts of the force-pCa curves
same,"Effect on Ca^2+-sensitivity (force-pCa curve), mouse cardiac, SL 2.0 μm","[1]; sarcomere length 2.0 μm, N = 3",more obvious at sarcomere length of 2.0 μm in the activated state; also recorded: decreased Ca^2+-sensitivity
same,"Effect on cooperativity (n), mouse cardiac, SL 2.0 μm","[1]; sarcomere length 2.0 μm, N = 3",significantly lowered cooperativity
same,"Effect on Ca^2+-sensitivity (force-pCa curve), mouse cardiac, SL 2.3 μm","[1]; sarcomere length 2.3 μm, n = 4",decreased Ca^2+-sensitivity
same,"Effect on Ca^2+-sensitization by increasing sarcomere length, rat",[2]; SL increased from 2.0 μm to 2.3 μm,completely diminishing the Ca^2+-sensitization effect; also recorded: diminished the Ca^2+-sensitization effect
same,"Effect on cooperativity (n), rat, SL 2.0 μm","[2]; sarcomere length 2.0 μm, pH 7.0, N = 4",small effect on lowering pCa50 and cooperativity
same,"Effect on cooperativity (n), rat, SL 2.3 μm","[2]; sarcomere length 2.3 μm, pH 7.0, n = 3",significantly decreased Ca^2+ sensitivity and cooperativity (n)
same,"Effect on myofilament Ca^2+ sensitivity, mouse EDL",[3],myofilament Ca^2+-desensitization effect predominantly in the activated state; also recorded: decreases in myofilament Ca^2+ sensitivity in the activated state at higher Ca^2+ concentrations
same,"Maximum force production, mouse EDL",[3],without change of maximum force production
"ENREVGDWRKNIDALSGMEGRKKKFES (peptide, UniProt P19429 184-210, looked up) [C-terminal 27 amino acid peptide of human cardiac TnI (HcTnI-C27), free peptide]",binding result,[4],binds

# From article PMC6894423 (Journal of molecular and cellular cardiology, 2019)
